Legend:
Assay type in all cases: cell-based
[1] = tested on: Huh-7 (hepatocellular carcinoma) cells; assay: MTT cytotoxicity assay, Huh-7; conditions: Homo sapiens, Huh-7, 24 h, read-out: Cytotoxic activity, IC50, Huh-7
Outline: (§1)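 Cells grown in DMEM/F12 with 10% FBS, penicillin (100 U mL−1) and streptomycin (100 μg mL−1) at 37 °C, 5% CO2, and passaged twice weekly by trypsinization. Seeded at 5 × 10^3 cells per well for 24 h, then exposed to a range of test compound concentrations for 24 h. MTT (5 mg mL−1 stock) added for 2 h, supernatant removed, formazan dissolved in DMSO, absorbance read at 540 nm, and IC50 calculated. Controls: doxorubicin (positive) and 0.75% DMSO (negative).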

[2] = tested on: MDA-MB231 (breast) cells; assay: MTT cytotoxicity assay, MDA-MB231; conditions: Homo sapiens, MDA-MB-231, 24 h, read-out: Cytotoxic activity, IC50, MDA-MB231
Outline: as §1

[3] = MTT cytotoxicity assay, NHDF; conditions: human, normal human dermal fibroblasts (NHDF)
Outline: as §1

[4] = tested on: KKU-100 (cholangiocarcinoma) cells; assay: MTT cytotoxicity assay, KKU-100; conditions: Homo sapiens, KKU100, 24 h, read-out: Cytotoxic activity, IC50, KKU-100
Outline: as §1

[5] = tested on: MDA-MB231, Huh-7, KKU-100 and normal human dermal fibroblast (NHDF) cell lines; assay: MTT cytotoxicity assay, all cell lines; conditions: 24 h, read-out: IC50 values against all the cell lines
Outline: as §1

SMILES | IC50 [1] [µM] | IC50 [2] [µM] | IC50 at 24 h [3] [µM] | IC50 [4] [µM] | IC50 [5] [µM]
CC(C)=CCOc1ccc(-c2coc3cc(OCC=C(C)C)cc(O)c3c2=O)cc1 [Compound 9, 7,4′-di-O-prenylgenistein] | > 100 | > 100 | > 100 | > 100 | > 100
COc1cccc2c1C(=O)c1c(O)c3c(c(O)c1C2=O)C[C@@](O)(C(=O)CO)C[C@@H]3O[C@H]1C[C@H](N)[C@H](O)[C@H](C)O1 [Doxorubicin, reference compound] | – | – | 5 | 1.9 | –

Reference: publication PMC9590589 (RSC Advances, 2022)
